One block for each molecule: values may come before it.
Experiments:
[1] = tested on: RHR (renal hypertensive rat) model; experiment: RHR model, oral QD study; type: in vivo; conditions: both doses (0.06 and 0.2 mg/kg)
[2] = tested on: RHR (renal hypertensive rat) model; experiment: RHR model, subcutaneous infusion via osmotic minipump; type: in vivo; conditions: SC infusion
In short: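 Renal hypertensive rats (male Sprague-Dawley) received test compound for 10 days by subcutaneous osmotic minipump. The low dose targeted a steady-state plasma level of ≈100 nmol/L; the high dose targeted ≈10-fold more. SV, CO and diastolic parameters were assessed by echocardiography, with cardiac fibrosis and heart weight also scored. One-way ANOVA with Tukey or Dunnett tests was used.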

[3] = Plasma exposure during and after IV infusion, anesthetized cannulated rats; type: in vivo, rat
human APJ [4] = molecular target: T1, human APJ (Homo sapiens, UniProt P35414); experiment: BRET-based biosensor assays; type: cell-based
T1 sequence (P35414 1-380): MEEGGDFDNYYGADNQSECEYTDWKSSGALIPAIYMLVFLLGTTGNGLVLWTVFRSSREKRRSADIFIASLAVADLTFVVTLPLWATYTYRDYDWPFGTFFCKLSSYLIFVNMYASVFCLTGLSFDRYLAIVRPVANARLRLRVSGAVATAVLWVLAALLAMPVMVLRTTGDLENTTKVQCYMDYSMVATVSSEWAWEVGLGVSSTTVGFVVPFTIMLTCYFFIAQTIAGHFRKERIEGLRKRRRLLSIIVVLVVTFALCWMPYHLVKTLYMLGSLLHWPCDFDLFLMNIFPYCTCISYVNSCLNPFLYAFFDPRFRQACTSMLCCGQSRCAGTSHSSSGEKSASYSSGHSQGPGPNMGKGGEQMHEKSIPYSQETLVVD

[5] = Plasma concentrations of BMS-986224 in the RHR studies; type: in vivo, rat; conditions: for steady-state plasma concentration: SC 10-day infusion
In short: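 Renal hypertensive rat model in male Sprague-Dawley rats. Dosing was either a 10-day SC infusion by osmotic minipump or oral BID dosing at 0.1 and 1 mg/kg. The SC low dose targeted a steady-state level of ≈100 nmol/L, and the high dose targeted ≈10-fold more. The oral doses targeted ≈200 nmol/L at peak or trough. Peak, trough and steady-state plasma levels were measured, and AUC(0–24) was derived.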

human APJ [6] = molecular target: T1, human APJ; experiment: cAMP inhibition assay, HEK293 ZF cells; type: cell-based
other GPCRs = experiment: GPCR selectivity assays, cardiovascular receptor safety panel; type: binding, human; conditions: tested up to 30 µmol/L
[7] = tested on: instrumented anesthetized rats; experiment: Acute hemodynamics, 15-min IV infusion of BMS-986224; type: in vivo, rat; conditions: for CO percentage change from baseline / SV percentage change from baseline: 15 min
In short: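 Male Sprague-Dawley rats (≥250 g), anesthetized and surgically instrumented, received a 15-min IV infusion of test compound at 1, 10 or 100 μg/kg per min, then a 15-min washout. Vehicle-infused rats served as comparison. SV, CO, dP/dtmax, HR and mean arterial pressure were expressed as percentage change from baseline. Plasma exposure was sampled at each dose.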

[8] = tested on: RHR (renal hypertensive rat) model; experiment: RHR model, oral BID study; type: in vivo
[9] = tested on: instrumented anesthetized rats; experiment: Acute hemodynamics, dobutamine single dose 15-min IV infusion; type: in vivo, rat; conditions: 1 μg/kg/min IV, N=8
In short: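 Male Sprague-Dawley rats (≥250 g), anesthetized and surgically instrumented; test agents given as a 15-min IV infusion followed by a 15-min washout. Cardiac output and heart rate were expressed as percentage change from baseline during and after infusion. Paired Student t test was used for significance.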

[10] = 40 mg/kg/day SC infusion, BID study

Plasma exposure ([3]; 1 μg/kg per minute IV): 95 ± 5 nmol/L
free plasma concentration at the minimum effective dose ([3]; adjusted for protein binding, 1 μg/kg per minute): 2 nM
signaling bias relative to (Pyr1) apelin-13 (human APJ [4]): lack of bias
relative activity vs (Pyr1) apelin-13, ΔLog (RA) (human APJ [4]; ratio of Ymax and EC50, each signaling readout): > 0
steady-state plasma concentration ([5]; HD): 2686 nmol/L
steady-state plasma concentration ([5]; low dose): 102 nmol/L
area under the plasma drug concentration−time curve (0–24) ([5]; oral 0.1 mg/kg BID): 3.42 µM·h
peak plasma concentration ([5]; oral 0.1 mg/kg BID): 205 ± 11 nmol/L
trough plasma concentration ([5]; oral 0.1 mg/kg BID): 25 ± 4 nmol/L
area under the plasma drug concentration−time curve (0–24) ([5]; oral 1 mg/kg BID): 34.3 µM·h
peak plasma concentration ([5]; oral 1 mg/kg BID): 2095 ± 161 nmol/L
trough plasma concentration ([5]; oral 1 mg/kg BID): 302 ± 29 nmol/L
EC50 (human APJ [6]): 0.02 ± 0.02 nM
SMILES: CCOCc1nc(O)c(-c2nnc(Cc3ccc(Cl)cn3)o2)c(O)c1-c1c(OC)cccc1OC [BMS-986224]
SV and CO [1]: increased
other measured parameters (diastolic parameters, cardiac fibrosis, heart weight) [2]: without affecting
SV and CO ([2]; high dose 3 mg/kg/day, 3 mg/kg/day): not noted
binding/activity at other GPCRs (other GPCRs): did not bind other GPCRs
CO percentage change from baseline ([7]; 1 μg/kg/min IV): 8.2%
SV percentage change from baseline ([7]; 1 μg/kg/min IV): 6.0%
decrease in mean arterial pressure from baseline ([7]; 10 μg/kg per minute, P<0.001 versus vehicle): 1.9%
CO percentage change from baseline ([7]; 10 μg/kg/min IV): 15.4%
SV percentage change from baseline ([7]; 10 μg/kg/min IV): 12.6%
CO percentage change from baseline ([7]; 100 μg/kg/min IV): 15.9%
SV percentage change from baseline ([7]; 100 μg/kg/min IV): 12.3%
maximum increase in CO ([7]; 15-min IV infusion): ≈ 15%
maximum effective dose ([7]; based on the increases in CO): 10 μg/kg per minute
minimum effective dose ([7]; based on the increases in CO): 1 μg/kg per minute
LV mass or EF vs vehicle ([8]; oral BID, trough): no significant differences

SMILES: CC(CCc1ccc(O)cc1)NCCc1ccc(O)c(O)c1 (centres unmarked) [Dobutamine]
Cardiac output % change from baseline [9]: 11.2%

SMILES: CCOC(=O)[C@H](CCc1ccccc1)N[C@@H](C)C(=O)N1CCC[C@H]1C(=O)O [Enalapril]
LV end-diastolic volume vs vehicle [8, 10]: increased
LV mass, heart weight, and EF vs vehicle [8, 10]: reduced
SV, CO, and HR vs vehicle [8, 10]: without significant effect

— paper PMC7982131 (Circulation. Heart Failure, 2021)
